Test results reported in ChEMBL document CHEMBL3286101, “Probing of primed and unprimed sites of calpains: Design, synthesis and evaluation of epoxysuccinyl-peptide derivatives as selective inhibitors” (Eur J Med Chem, 2014).
Peptide text beside a SMILES is read from it. * marks the point of attachment. X4 = CC(C)C[C@H](NC(=O)[C@@H]1O[C@H]1C(=O)*)C(=O)N[C@@H](Cc1c[nH]c2ccccc12)C(=O)N[C@H](C(N)=O)[C@@H](C)O; X5 = CC(C)C[C@H](NC(=O)[C@H]1O[C@@H]1C(=O)*)C(=O)N[C@@H](Cc1c[nH]c2ccccc12)C(=O)N[C@H](C(N)=O)[C@@H](C)O; X3 = C[C@@H](O)[C@H](NC(=O)[C@@H]1CCCN1C(=O)[C@@H](NC(=O)[C@H]1O[C@@H]1C(=O)*)[C@@H](C)O)C(N)=O; X9 = C[C@@H](O)[C@H](NC(=O)[C@@H]1CCCN1C(=O)[C@@H](NC(=O)[C@@H]1O[C@H]1C(=O)*)[C@@H](C)O)C(N)=O; X10 = CC(C)C[C@H](NC(=O)[C@@H]1O[C@H]1C(=O)*)C(=O)N[C@@H](CO)C(=O)N[C@H](C(N)=O)[C@@H](C)O; X1 = CC(C)C[C@H](NC(=O)[C@H]1O[C@@H]1C(=O)*)C(=O)N1CCC[C@H]1C(=O)N[C@H](C(N)=O)[C@@H](C)O; X2 = CC(C)C[C@H](NC(=O)[C@@H]1O[C@H]1C(=O)*)C(=O)N1CCC[C@H]1C(=O)N[C@H](C(N)=O)[C@@H](C)O; X6 = CC(C)C[C@H](NC(=O)[C@H]1O[C@@H]1C(=O)*)C(=O)N[C@@H](CO)C(=O)N[C@H](C(N)=O)[C@@H](C)O; X7 = CC(C)[C@H](NC(=O)[C@@H]1O[C@H]1C(=O)*)C(=O)N1CCC[C@H]1C(=O)N[C@H](C(N)=O)[C@@H](C)O; X8 = CC(C)[C@H](NC(=O)[C@H]1O[C@@H]1C(=O)*)C(=O)N1CCC[C@H]1C(=O)N[C@H](C(N)=O)[C@@H](C)O

Legend:
[1] = Retention time of the compound by RP-HPLC analysis; type: physicochemical
Outline: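 Analytical RP-HPLC on a C18 column (150 × 4.6 mm, 5 μm, 100 Å). Eluent A is 0.1% TFA in water and eluent B is 0.1% TFA in acetonitrile–water 80:20. Gradient runs 0% B for 2 min, then to 90% B at 22 min, at 1 mL/min and ambient temperature. Detection at 220 nm.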

[2] = Inhibition of rat calpain-2 large subnit/truncated small subunit expressed in Escherichia coli using Suc-LY-AMC as substrate by fluorescence assay
Outline: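 Rat calpain 2 is made from its 80-kDa large subunit and 21-kDa truncated small subunit, expressed in E. coli, purified on HisTrap and dialyzed into calpain buffer (10 mM HEPES, 150 mM NaCl, 1 mM EDTA, pH 7.5). The reaction starts when 0.2 μM enzyme is added to 100 µM Suc-LY-AMC, 3 mM Ca2+ and inhibitor at various concentrations. Fluorescence is read at 380/460 nm. Triplicates; mean ± S.D.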

[3] = target: T1, Calpain-1 catalytic subunit (Homo sapiens, UniProt P07384); assay: Inhibition of calpain-1 (unknown origin) using Suc-LY-AMC as substrate by fluorescence assay
T1 sequence (P07384 whole entry): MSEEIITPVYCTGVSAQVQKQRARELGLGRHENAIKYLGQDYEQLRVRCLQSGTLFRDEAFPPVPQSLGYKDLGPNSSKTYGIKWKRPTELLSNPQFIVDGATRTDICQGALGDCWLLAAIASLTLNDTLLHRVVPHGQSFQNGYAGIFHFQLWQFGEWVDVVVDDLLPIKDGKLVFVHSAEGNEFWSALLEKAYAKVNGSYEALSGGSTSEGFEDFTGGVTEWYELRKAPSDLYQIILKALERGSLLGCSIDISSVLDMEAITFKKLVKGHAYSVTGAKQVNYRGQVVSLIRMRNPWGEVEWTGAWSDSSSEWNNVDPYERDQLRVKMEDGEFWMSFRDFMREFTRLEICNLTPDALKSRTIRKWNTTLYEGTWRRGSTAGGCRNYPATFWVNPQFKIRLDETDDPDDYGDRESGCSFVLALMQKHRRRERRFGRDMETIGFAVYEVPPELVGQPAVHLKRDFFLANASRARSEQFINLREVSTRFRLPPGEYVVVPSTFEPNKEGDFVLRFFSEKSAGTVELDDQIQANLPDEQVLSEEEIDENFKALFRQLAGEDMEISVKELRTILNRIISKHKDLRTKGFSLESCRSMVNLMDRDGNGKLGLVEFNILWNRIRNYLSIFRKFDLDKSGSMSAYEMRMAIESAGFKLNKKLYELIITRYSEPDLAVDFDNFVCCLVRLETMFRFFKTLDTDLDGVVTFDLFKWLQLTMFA
Outline: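 Human erythrocyte calpain 1 at 0.5 μM starts the reaction, added to 100 µM Suc-LY-AMC, 3 mM Ca2+ and inhibitor at various concentrations in 50 µL calpain buffer (10 mM HEPES, 150 mM NaCl, 1 mM EDTA, pH 7.5). Fluorescence is followed at 380/460 nm. Triplicate experiments; mean ± S.D.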

[4] = target: Cathepsin B (Homo sapiens, UniProt P07858); assay: Inhibition of cathepsin B (unknown origin) using substrate-3 as substrate by fluorescence assay
Outline: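 Human liver cathepsin B is activated in 0.25 mM MES containing 10 mM DTE. The reaction starts when it is added at 0.7 nM to 100 μM Z-Arg-AMC with inhibitor at various concentrations in 0.25 mM MES, pH 5.0. Fluorescence is followed at 380/460 nm. Triplicates; mean ± S.D.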

[5] = Selectivity ratio of Ki for cathepsin B (unknown origin) to Ki for rat calpain-2

| Structure (SMILES) | Retention_time [1] | Ki [2] | Ki [3] | Ki [4] | Ratio Ki [5] | Retention time [1] |
| --- | --- | --- | --- | --- | --- | --- |
| CC(C)C[C@H](NC(=O)[C@H]1O[C@@H]1C(=O)N[C@@H](CCCNC(=N)N)C(=O)N1CCC[C@H]1C(=O)N1CCC[C@H]1C(=O)N1CCC[C@H]1C(=O)N[C@@H](CO)C(N)=O)C(=O)N1CCC[C@H]1C(=O)N[C@H](C(N)=O)[C@@H](C)O (X1-RPPPS-NH2) | 11.1 min | 17.9 µM | 23.7 µM | > 50 µM |  |  |
| CC(C)C[C@H](NC(=O)[C@H]1O[C@@H]1C(=O)N[C@@H](CO)C(=O)N1CCC[C@H]1C(=O)N1CCC[C@H]1C(=O)N1CCC[C@H]1C(=O)N[C@@H](CO)C(N)=O)C(=O)N1CCC[C@H]1C(=O)N[C@H](C(N)=O)[C@@H](C)O (X1-SPPPS-NH2) | 12.5 min | > 50 µM | 12.5 µM | > 50 µM |  |  |
| CC(C)C[C@H](NC(=O)[C@H]1O[C@@H]1C(=O)N[C@@H](CO)C(=O)N[C@@H](CCC(N)=O)C(=O)N1CCC[C@H]1C(=O)N1CCC[C@H]1C(=O)N[C@@H](CO)C(N)=O)C(=O)N1CCC[C@H]1C(=O)N[C@H](C(N)=O)[C@@H](C)O (X1-SQPPS-NH2) | 10.8 min | > 100 µM | > 100 µM | > 100 µM |  |  |
| CC(C)C[C@H](NC(=O)[C@H]1O[C@@H]1C(=O)N[C@@H](CO)C(=O)N[C@@H](CO)C(=O)N1CCC[C@H]1C(=O)N1CCC[C@H]1C(=O)N[C@@H](CO)C(N)=O)C(=O)N1CCC[C@H]1C(=O)N[C@H](C(N)=O)[C@@H](C)O (X1-SSPPS-NH2) | 12 min | > 100 µM | > 100 µM | > 100 µM |  |  |
| CC(C)C[C@H](NC(=O)[C@H]1O[C@@H]1C(=O)N[C@H](C(=O)N1CCC[C@H]1C(=O)N1CCC[C@H]1C(=O)N1CCC[C@H]1C(=O)N[C@@H](CO)C(N)=O)[C@@H](C)O)C(=O)N1CCC[C@H]1C(=O)N[C@H](C(N)=O)[C@@H](C)O (X1-TPPPS-NH2) | 11 min | > 50 µM | 8.38 µM | 12.1 µM |  |  |
| CC(C)C[C@H](NC(=O)[C@@H]1O[C@H]1C(=O)N[C@@H](CCCNC(=N)N)C(=O)N1CCC[C@H]1C(=O)N1CCC[C@H]1C(=O)N1CCC[C@H]1C(=O)N[C@@H](CO)C(N)=O)C(=O)N1CCC[C@H]1C(=O)N[C@H](C(N)=O)[C@@H](C)O (X2-RPPPS-NH2) | 11.1 min | > 50 µM | 26.3 µM | > 100 µM |  |  |
| CC(C)C[C@H](NC(=O)[C@@H]1O[C@H]1C(=O)N[C@@H](CO)C(=O)N1CCC[C@H]1C(=O)N1CCC[C@H]1C(=O)N1CCC[C@H]1C(=O)N[C@@H](CO)C(N)=O)C(=O)N1CCC[C@H]1C(=O)N[C@H](C(N)=O)[C@@H](C)O (X2-SPPPS-NH2) | 10.9 min | > 50 µM | > 100 µM | > 50 µM |  |  |
| CC(C)C[C@H](NC(=O)[C@@H]1O[C@H]1C(=O)N[C@@H](CO)C(=O)N[C@@H](CCC(N)=O)C(=O)N1CCC[C@H]1C(=O)N1CCC[C@H]1C(=O)N[C@@H](CO)C(N)=O)C(=O)N1CCC[C@H]1C(=O)N[C@H](C(N)=O)[C@@H](C)O (X2-SQPPS-NH2) | 10.7 min | > 100 µM | > 100 µM | > 100 µM |  |  |
| CC(C)C[C@H](NC(=O)[C@@H]1O[C@H]1C(=O)N[C@@H](CO)C(=O)N[C@@H](CO)C(=O)N1CCC[C@H]1C(=O)N1CCC[C@H]1C(=O)N[C@@H](CO)C(N)=O)C(=O)N1CCC[C@H]1C(=O)N[C@H](C(N)=O)[C@@H](C)O (X2-SSPPS-NH2) | 11.9 min | > 100 µM | > 100 µM | > 100 µM |  |  |
| CC(C)C[C@H](NC(=O)[C@@H]1O[C@H]1C(=O)N[C@H](C(=O)N1CCC[C@H]1C(=O)N1CCC[C@H]1C(=O)N1CCC[C@H]1C(=O)N[C@@H](CO)C(N)=O)[C@@H](C)O)C(=O)N1CCC[C@H]1C(=O)N[C@H](C(N)=O)[C@@H](C)O (X2-TPPPS-NH2) | 12.3 min | 4.24 µM | > 50 µM | > 50 µM | 11.8 |  |
| C[C@@H](O)[C@H](NC(=O)[C@@H]1CCCN1C(=O)[C@@H](NC(=O)[C@H]1O[C@@H]1C(=O)N[C@@H](CO)C(=O)N1CCC[C@H]1C(=O)N1CCC[C@H]1C(=O)N1CCC[C@H]1C(=O)N[C@@H](CO)C(N)=O)[C@@H](C)O)C(N)=O (X3-SPPPS-NH2) | 9.7 min | > 100 µM | > 100 µM | > 100 µM |  |  |
| CC(C)C[C@H](NC(=O)[C@@H]1O[C@H]1C(=O)N[C@@H](CO)C(=O)N1CCC[C@H]1C(=O)N1CCC[C@H]1C(=O)N1CCC[C@H]1C(=O)N[C@@H](CO)C(N)=O)C(=O)N[C@@H](Cc1c[nH]c2ccccc12)C(=O)N[C@H](C(N)=O)[C@@H](C)O (X4-SPPPS-NH2) | 13.2 min | 21.4 µM | 3.7 µM | 4.45 µM |  |  |
| CC(C)C[C@H](NC(=O)[C@H]1O[C@@H]1C(=O)N[C@@H](CO)C(=O)N1CCC[C@H]1C(=O)N1CCC[C@H]1C(=O)N1CCC[C@H]1C(=O)N[C@@H](CO)C(N)=O)C(=O)N[C@@H](Cc1c[nH]c2ccccc12)C(=O)N[C@H](C(N)=O)[C@@H](C)O (X5-SPPPS-NH2) |  | 4.05 µM | 17.1 µM | 5 µM |  | 12.5 min |
| CC(C)C[C@H](NC(=O)[C@H]1O[C@@H]1C(=O)N[C@@H](CO)C(=O)N1CCC[C@H]1C(=O)N1CCC[C@H]1C(=O)N1CCC[C@H]1C(=O)N[C@@H](CO)C(N)=O)C(=O)N[C@@H](CO)C(=O)N[C@H](C(N)=O)[C@@H](C)O (X6-SPPPS-NH2) | 10.3 min | 14.3 µM | 21.9 µM | > 50 µM |  |  |
| CC(C)[C@H](NC(=O)[C@@H]1O[C@H]1C(=O)N[C@@H](CO)C(=O)N1CCC[C@H]1C(=O)N1CCC[C@H]1C(=O)N1CCC[C@H]1C(=O)N[C@@H](CO)C(N)=O)C(=O)N1CCC[C@H]1C(=O)N[C@H](C(N)=O)[C@@H](C)O (X7-SPPPS-NH2) | 10.2 min | > 100 µM | > 50 µM | > 100 µM |  |  |
| CC(C)[C@H](NC(=O)[C@H]1O[C@@H]1C(=O)N[C@@H](CO)C(=O)N1CCC[C@H]1C(=O)N1CCC[C@H]1C(=O)N1CCC[C@H]1C(=O)N[C@@H](CO)C(N)=O)C(=O)N1CCC[C@H]1C(=O)N[C@H](C(N)=O)[C@@H](C)O (X8-SPPPS-NH2) | 10.7 min | 29.2 µM | > 50 µM | > 100 µM |  |  |
| C[C@@H](O)[C@H](NC(=O)[C@@H]1CCCN1C(=O)[C@@H](NC(=O)[C@@H]1O[C@H]1C(=O)N[C@@H](CO)C(=O)N1CCC[C@H]1C(=O)N1CCC[C@H]1C(=O)N1CCC[C@H]1C(=O)N[C@@H](CO)C(N)=O)[C@@H](C)O)C(N)=O (X9-SPPPS-NH2) | 9.1 min |  | > 100 µM |  |  |  |
| CC(C)C[C@H](NC(=O)[C@@H]1O[C@H]1C(=O)N[C@@H](CO)C(=O)N1CCC[C@H]1C(=O)N1CCC[C@H]1C(=O)N1CCC[C@H]1C(=O)N[C@@H](CO)C(N)=O)C(=O)N[C@@H](CO)C(=O)N[C@H](C(N)=O)[C@@H](C)O (X10-SPPPS-NH2) | 10.2 min |  | 30.8 µM |  |  |  |
